Values joined by “and” are separate entries in the source; they are usually repeats but may differ in a detail not shown here. Equal values may be shown once.
System: U2OS
Assay: Multiplex assay against U2OS
Type: toxicity, cell-based
Details: human
How it was run: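 Four dyes were applied at seeding to live cells: Hoechst33342, BioTracker Green Microtubule Cytoskeleton Dye, MitoTracker Red and Annexin V Alexa Fluor 680. Imaging after compound addition used a CQ1 microscope at 37°C and 5% CO2. CellPathfinder machine-learning gating then sorted cells into Hoechst high-intensity objects or normal cells, normal cells into healthy, pyknosed or fragmented nuclei, and pyknosed cells into mitotic or apoptotic, with tubulin, mitochondrial-mass and membrane-permeability phenotypes given as per cents of healthy-nucleus cells.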

[1] = 12 h, 1 µM, compound concentration 1 uM
[2] = 12 h, 10 µM, compound concentration 10 uM
[3] = 24 h, 1 µM, compound concentration 1 uM
[4] = 24 h, 10 µM, compound concentration 10 uM
[5] = 48 h, 1 µM, compound concentration 1 uM
[6] = 48 h, 10 µM, compound concentration 10 uM

Compound: COc1ccccc1N1CCN(C[C@@H](C(=O)NC(C)(C)C)c2ccccc2)CC1.Cl.Cl
- Population Apoptotic (%) [1]: 73% and 66%
- Population Fragmented Nuclei (%) [1]: 29% and 14%
- Population Healthy Nuclei (%) [1]: 65% and 80%
- Population Hoechst High Intensity Objects (%) [1]: 2% and 1%
- Population Membrane Permeable-Phenotype (%) [1]: 5% and 7%
- Population Mitochondria Different-Phenotype (%) [1]: 3% and 2%
- Population Mitotic Cells (%) [1]: 26% and 33%
- Population Normal (%) [1]: 97% and 98%
- Population Pyknosed Nuclei (%) [1]: 5%
- Population Tubulin-Different-Phenotype (%) [1]: 1% and 3%
- Total Cell Count [1]: 281 and 114
- Population Apoptotic (%) [2]: 46% and 50%
- Population Fragmented Nuclei (%) [2]: 35% and 17%
- Population Healthy Nuclei (%) [2]: 49% and 66%
- Population Hoechst High Intensity Objects (%) [2]: 3% and 0%
- Population Membrane Permeable-Phenotype (%) [2]: 41% and 49%
- Population Mitochondria Different-Phenotype (%) [2]: 41% and 56%
- Population Mitotic Cells (%) [2]: 53% and 50%
- Population Normal (%) [2]: 96% and 99%
- Population Pyknosed Nuclei (%) [2]: 14% and 15%
- Population Tubulin-Different-Phenotype (%) [2]: 41% and 64%
- Total Cell Count [2]: 226 and 102
- Population Apoptotic (%) [3]: 68% and 80%
- Population Fragmented Nuclei (%) [3]: 29% and 16%
- Population Healthy Nuclei (%) [3]: 62% and 75%
- Population Hoechst High Intensity Objects (%) [3]: 3%
- Population Membrane Permeable-Phenotype (%) [3]: 7% and 5%
- Population Mitochondria Different-Phenotype (%) [3]: 1% and 6%
- Population Mitotic Cells (%) [3]: 32% and 20%
- Population Normal (%) [3]: 96%
- Population Pyknosed Nuclei (%) [3]: 8%
- Population Tubulin-Different-Phenotype (%) [3]: 3% and 2%
- Total Cell Count [3]: 320 and 129
- Population Apoptotic (%) [4]: 61% and 70%
- Population Fragmented Nuclei (%) [4]: 38% and 20%
- Population Healthy Nuclei (%) [4]: 42% and 63%
- Population Hoechst High Intensity Objects (%) [4]: 5%
- Population Membrane Permeable-Phenotype (%) [4]: 20% and 39%
- Population Mitochondria Different-Phenotype (%) [4]: 33% and 61%
- Population Mitotic Cells (%) [4]: 38% and 29%
- Population Normal (%) [4]: 94%
- Population Pyknosed Nuclei (%) [4]: 18% and 15%
- Population Tubulin-Different-Phenotype (%) [4]: 25% and 52%
- Total Cell Count [4]: 235 and 113
- Population Apoptotic (%) [5]: 78% and 83%
- Population Fragmented Nuclei (%) [5]: 21% and 16%
- Population Healthy Nuclei (%) [5]: 66% and 72%
- Population Hoechst High Intensity Objects (%) [5]: 2% and 4%
- Population Membrane Permeable-Phenotype (%) [5]: 5% and 7%
- Population Mitochondria Different-Phenotype (%) [5]: 1% and 2%
- Population Mitotic Cells (%) [5]: 22% and 16%
- Population Normal (%) [5]: 97% and 95%
- Population Pyknosed Nuclei (%) [5]: 11%
- Population Tubulin-Different-Phenotype (%) [5]: 1% and 4%
- Total Cell Count [5]: 452 and 162
- Population Apoptotic (%) [6]: 58% and 96%
- Population Fragmented Nuclei (%) [6]: 33% and 18%
- Population Healthy Nuclei (%) [6]: 44% and 58%
- Population Hoechst High Intensity Objects (%) [6]: 4% and 8%
- Population Membrane Permeable-Phenotype (%) [6]: 28% and 43%
- Population Mitochondria Different-Phenotype (%) [6]: 30% and 29%
- Population Normal (%) [6]: 95% and 91%
- Population Pyknosed Nuclei (%) [6]: 21% and 22%
- Population Tubulin-Different-Phenotype (%) [6]: 21% and 35%
- Total Cell Count [6]: 271 and 121

Compound: CCOc1ccccc1C(=O)NCC1(N2CCN(CC)CC2)CCCCC1
- Population Apoptotic (%) [1]: 45.83% and 31.82%
- Population Fragmented Nuclei (%) [1]: 1.72% and 5.19%
- Population Healthy Nuclei (%) [1]: 91.38% and 78.52%
- Population Hoechst High Intensity Objects (%) [1]: 0%
- Population Membrane Permeable-Phenotype (%) [1]: 1.26% and 8.49%
- Population Mitotic Cells (%) [1]: 54.17% and 68.18%
- Population Normal (%) [1]: 100%
- Population Pyknosed Nuclei (%) [1]: 6.9% and 16.3%
- Population Tubulin-Different-Phenotype (%) [1]: 0.63% and 0.94%
- Total Cell Count [1]: 348 and 135
- Population Apoptotic (%) [2]: 35% and 23.68%
- Population Fragmented Nuclei (%) [2]: 1.81% and 4.03%
- Population Healthy Nuclei (%) [2]: 80.05% and 70.47%
- Population Hoechst High Intensity Objects (%) [2]: 0.23% and 0%
- Population Membrane Permeable-Phenotype (%) [2]: 16.15% and 31.43%
- Population Mitotic Cells (%) [2]: 65% and 76.32%
- Population Normal (%) [2]: 99.77% and 100%
- Population Pyknosed Nuclei (%) [2]: 18.14% and 25.5%
- Population Tubulin-Different-Phenotype (%) [2]: 49.86% and 44.76%
- Total Cell Count [2]: 442 and 149
- Population Apoptotic (%) [3]: 46.15% and 50%
- Population Fragmented Nuclei (%) [3]: 1.89% and 5.62%
- Population Healthy Nuclei (%) [3]: 87.16% and 80.62%
- Population Hoechst High Intensity Objects (%) [3]: 0%
- Population Membrane Permeable-Phenotype (%) [3]: 1.21% and 8.53%
- Population Mitochondria Different-Phenotype (%) [3]: 0% and 12.4%
- Population Mitotic Cells (%) [3]: 53.85% and 50%
- Population Normal (%) [3]: 100%
- Population Pyknosed Nuclei (%) [3]: 10.95% and 13.75%
- Population Tubulin-Different-Phenotype (%) [3]: 0.48% and 1.55%
- Total Cell Count [3]: 475 and 160
- Population Apoptotic (%) [4]: 52.04% and 44.44%
- Population Fragmented Nuclei (%) [4]: 2.49% and 6.29%
- Population Healthy Nuclei (%) [4]: 80.07% and 65.41%
- Population Hoechst High Intensity Objects (%) [4]: 0%
- Population Membrane Permeable-Phenotype (%) [4]: 8% and 10.58%
- Population Mitotic Cells (%) [4]: 47.96% and 55.56%
- Population Normal (%) [4]: 100%
- Population Pyknosed Nuclei (%) [4]: 17.44% and 28.3%
- Population Tubulin-Different-Phenotype (%) [4]: 29.33% and 41.35%
- Population Apoptotic (%) [5]: 37.84% and 48.15%
- Population Fragmented Nuclei (%) [5]: 2.6% and 4.8%
- Population Healthy Nuclei (%) [5]: 88.67% and 71.62%
- Population Hoechst High Intensity Objects (%) [5]: 0%
- Population Membrane Permeable-Phenotype (%) [5]: 1.33% and 6.1%
- Population Mitotic Cells (%) [5]: 62.16% and 51.85%
- Population Normal (%) [5]: 100%
- Population Pyknosed Nuclei (%) [5]: 8.74% and 23.58%
- Population Tubulin-Different-Phenotype (%) [5]: 0.93% and 3.05%
- Population Apoptotic (%) [6]: 58.2% and 70.77%
- Population Fragmented Nuclei (%) [6]: 2.88% and 5.66%
- Population Healthy Nuclei (%) [6]: 83.08% and 63.68%
- Population Hoechst High Intensity Objects (%) [6]: 0.11% and 0%
- Population Mitotic Cells (%) [6]: 41.8% and 29.23%
- Population Normal (%) [6]: 99.89% and 100%
- Population Pyknosed Nuclei (%) [6]: 14.04% and 30.66%
- Population Tubulin-Different-Phenotype (%) [6]: 15.24% and 28.89%

Source: ChEMBL document CHEMBL5724801, “EUbOPEN Chemogenomics Library - Multiplex” (2024)
